Experimental data published in ChEMBL document CHEMBL4406806, “Design, Synthesis, and Characterization of Ogerin-Based Positive Allosteric Modulators for G Protein-Coupled Receptor 68 (GPR68)” (J Med Chem, 2019).
Active and inactive are the calls of the source. The calls are words filed in the database; no cut-off is given here.

What was measured:
[1] = molecular target: G-prodeshotein coupled receptor 4 (Homo sapiens) (UniProt P46093); test: (§1) Positive allosteric modulation of human GPR4 expressed in HEK293T cells co-expressing Gs assessed as stimulation of proton-mediated cAMP production at higher concentration in HBSS buffer containing pH 6.8 to 8.2 HEPES/pH 8.3 to 8.6 TAPS measured after 20 to 30 mins in presence of PDE inhibitor Ro 20-1724 by luciferase-glo reporter gene assay; type: functional, cell-based
Chain of G-prodeshotein coupled receptor 4 (Homo sapiens) (P46093 whole entry, looked up): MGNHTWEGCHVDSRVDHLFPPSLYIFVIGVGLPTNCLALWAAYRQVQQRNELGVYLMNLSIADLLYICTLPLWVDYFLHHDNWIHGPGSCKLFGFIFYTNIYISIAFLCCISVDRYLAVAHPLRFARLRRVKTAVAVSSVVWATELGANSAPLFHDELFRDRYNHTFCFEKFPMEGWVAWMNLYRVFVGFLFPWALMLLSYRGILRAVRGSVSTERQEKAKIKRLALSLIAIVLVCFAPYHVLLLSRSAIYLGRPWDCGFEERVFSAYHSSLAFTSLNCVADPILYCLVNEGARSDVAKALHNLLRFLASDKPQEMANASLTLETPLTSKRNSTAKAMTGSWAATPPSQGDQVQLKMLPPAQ
Summary of the method: (§2)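 Transient co-transfection of HEK293T with receptor and GloSensor plasmids using PEI, overnight, then replated in DMEM + 1% dFBS for 6–24 h. Luciferin 3.5 mM loaded for 1 h at 37 °C in HBSS/20 mM TAPS, pH 8.40. Proton series: Ca/Mg-free HBSS with MES (pH 5.60–6.70), HEPES (6.80–8.20) or TAPS (8.30–8.60), plus 10 μM Ro 20-1724. BSA 1 mg/mL added where solubility required. Luminescence read at 20–30 min. At least six 16-point proton curves across modulator concentrations, quadruplicate, ≥3 independent assays.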

[2] = molecular target: Atypical chemokine receptor 3 (Homo sapiens, UniProt P25106); test: Agonist activity at human ACKR3 expressed in HTLA cells assessed as stimulation of beta-arrestin recruitment at 1 uM incubated for 16 to 20 hrs by bright-glo luminescence assay; type: cell-based
Chain of Atypical chemokine receptor 3 (P25106 whole entry): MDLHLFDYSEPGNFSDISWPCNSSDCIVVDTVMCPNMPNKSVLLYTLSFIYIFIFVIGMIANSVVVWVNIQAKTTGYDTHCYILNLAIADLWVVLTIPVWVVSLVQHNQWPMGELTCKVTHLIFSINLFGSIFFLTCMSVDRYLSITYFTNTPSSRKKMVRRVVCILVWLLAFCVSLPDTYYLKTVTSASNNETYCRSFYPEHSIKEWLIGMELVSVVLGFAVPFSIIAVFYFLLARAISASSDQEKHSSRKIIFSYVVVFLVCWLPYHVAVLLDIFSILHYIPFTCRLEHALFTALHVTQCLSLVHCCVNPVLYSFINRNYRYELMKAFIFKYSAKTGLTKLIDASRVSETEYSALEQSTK

Adenosine receptor A2a [3] = molecular target: T1, Adenosine receptor A2a (Homo sapiens, UniProt P29274); test: Agonist activity at recombinant human A2A receptor expressed in HEK293T cells co-expressing Gs assessed as stimulation of cAMP accumulation measured after 15 mins by Glosensor chemiluminescence assay; type: functional, cell-based
T1 sequence (P29274 whole entry): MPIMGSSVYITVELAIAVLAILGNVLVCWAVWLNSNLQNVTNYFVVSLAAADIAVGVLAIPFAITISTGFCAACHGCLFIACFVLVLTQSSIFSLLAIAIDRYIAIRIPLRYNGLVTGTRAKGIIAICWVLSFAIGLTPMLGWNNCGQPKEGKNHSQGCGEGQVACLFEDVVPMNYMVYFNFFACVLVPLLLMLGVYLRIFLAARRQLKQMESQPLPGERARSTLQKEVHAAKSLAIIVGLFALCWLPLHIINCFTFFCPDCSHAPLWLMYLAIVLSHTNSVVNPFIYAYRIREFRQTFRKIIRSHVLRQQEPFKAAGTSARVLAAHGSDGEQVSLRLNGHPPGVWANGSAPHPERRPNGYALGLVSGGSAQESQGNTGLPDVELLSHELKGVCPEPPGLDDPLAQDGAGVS

Adenosine receptor A2a [4] = molecular target: T1, Adenosine receptor A2a; test: Antagonist activity at recombinant human A2A receptor expressed in HEK293T cells co-expressing Gs assessed as inhibition of NECA-stimulated cAMP accumulation preincubated for 15 mins followed by NECA addition and measured after 15 mins by Glosensor chemiluminescence assay; type: functional, cell-based
[5] = molecular target: G-protein coupled receptor 68 (Mus musculus) (UniProt Q8BFQ3); test: as §1, with “mouse GPR68” for “human GPR4”, “by measuring allosteric index” for “at higher concentration”; type: functional, cell-based
Chain of G-protein coupled receptor 68 (Mus musculus) (Q8BFQ3 whole entry): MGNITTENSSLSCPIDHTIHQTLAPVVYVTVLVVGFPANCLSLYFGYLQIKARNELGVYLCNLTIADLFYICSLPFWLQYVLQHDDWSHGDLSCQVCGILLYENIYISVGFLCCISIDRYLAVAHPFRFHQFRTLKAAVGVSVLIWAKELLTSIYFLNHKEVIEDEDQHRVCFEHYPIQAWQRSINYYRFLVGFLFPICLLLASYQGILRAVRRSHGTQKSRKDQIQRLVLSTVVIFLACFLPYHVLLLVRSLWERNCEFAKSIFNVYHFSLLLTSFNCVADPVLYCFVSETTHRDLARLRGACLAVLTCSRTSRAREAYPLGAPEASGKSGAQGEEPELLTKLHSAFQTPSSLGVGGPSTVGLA
Summary of the method: (§3)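 α, β and KB obtained by fitting proton responses with and without modulator to the standard allosteric operational model. Overall index is log(αβ/KB). Values are mean ± SEM from ≥3 independent assays, each run in triplicate or quadruplicate.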

Adenosine receptor A2a [6] = molecular target: T1, Adenosine receptor A2a; test: Displacement of [3H]ZM241385 from recombinant human A2A receptor incubated for 90 mins under dark condition by microbeta scintillation method
[7] = molecular target: G-protein coupled receptor 68 (Homo sapiens) (UniProt Q15743); test: as §1, with “GPR68” for “GPR4”, “by measuring allosteric index” for “at higher concentration”; type: functional, cell-based; summary of the method: as §2
Chain of G-protein coupled receptor 68 (Homo sapiens) (Q15743 whole entry): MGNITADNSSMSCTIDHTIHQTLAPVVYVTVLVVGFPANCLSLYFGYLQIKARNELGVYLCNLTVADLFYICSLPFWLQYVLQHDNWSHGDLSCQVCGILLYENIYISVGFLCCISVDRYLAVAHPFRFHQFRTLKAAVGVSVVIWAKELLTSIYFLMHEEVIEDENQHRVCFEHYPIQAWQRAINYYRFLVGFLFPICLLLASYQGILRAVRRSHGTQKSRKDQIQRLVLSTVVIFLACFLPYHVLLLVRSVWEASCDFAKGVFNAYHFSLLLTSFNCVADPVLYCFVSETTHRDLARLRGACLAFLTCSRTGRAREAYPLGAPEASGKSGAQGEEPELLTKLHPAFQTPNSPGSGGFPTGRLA

Adenosine receptor A2a [8] = molecular target: T1, Adenosine receptor A2a; test: Inverse agonist activity at recombinant human A2A receptor expressed in HEK293T cells co-expressing Gs assessed as decrease in cAMP accumulation measured after 15 mins by Glosensor chemiluminescence assay; type: functional, cell-based
[9] = molecular target: G-protein coupled receptor 68 (Homo sapiens) (UniProt Q15743); test: as §1, with “GPR68” for “GPR4”, “by measuring efficacy cooperativity” for “at higher concentration”; type: functional, cell-based; summary of the method: as §2
[10] = molecular target: G-protein coupled receptor 68 (Mus musculus) (UniProt Q8BFQ3); test: as §1, with “mouse GPR68” for “human GPR4”, “by measuring allosteric affinity cooperativity” for “at higher concentration”; type: functional, cell-based; summary of the method: as §3
[11] = molecular target: G-protein coupled receptor 68 (Mus musculus) (UniProt Q8BFQ3); test: as §1, with “mouse GPR68” for “human GPR4”, “by measuring efficacy cooperativity” for “at higher concentration”; type: functional, cell-based; summary of the method: as §3
[12] = molecular target: G-protein coupled receptor 68 (Homo sapiens) (UniProt Q15743); test: as §1, with “GPR68” for “GPR4”, “by measuring allosteric affinity cooperativity” for “at higher concentration”; type: functional, cell-based; summary of the method: as §2
[13] = molecular target: G-protein coupled receptor 65 (Homo sapiens) (UniProt Q8IYL9); test: as §1, with “GPR65” for “GPR4”; type: functional, cell-based; summary of the method: as §2
Chain of G-protein coupled receptor 65 (Homo sapiens) (Q8IYL9 whole entry): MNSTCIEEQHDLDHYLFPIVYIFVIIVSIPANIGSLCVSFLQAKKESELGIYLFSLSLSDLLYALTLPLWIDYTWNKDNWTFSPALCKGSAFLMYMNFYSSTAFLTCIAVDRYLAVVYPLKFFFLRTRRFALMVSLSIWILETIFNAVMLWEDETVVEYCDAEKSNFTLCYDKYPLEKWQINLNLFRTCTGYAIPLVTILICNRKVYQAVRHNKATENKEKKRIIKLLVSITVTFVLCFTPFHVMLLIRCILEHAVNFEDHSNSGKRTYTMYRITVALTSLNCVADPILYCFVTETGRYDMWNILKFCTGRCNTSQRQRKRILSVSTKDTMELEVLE

Nc1nc(NCc2ccc(Cl)cc2)nc(-c2ccccc2CO)n1
Activity [1]: inactive
Activity [2]: inactive
Activity (Adenosine receptor A2a [3]): inactive
Ki (Adenosine receptor A2a [4]): 6.7 µM
Activity index [5]: 5.68
Ki (Adenosine receptor A2a [6]): 0.3 µM
Activity index [7]: 6.11
IC50 (Adenosine receptor A2a [8]): 1.7 µM
log(activity) [9]: 0.41
log(activity) [10]: 1.41
log(activity) [11]: -0.02
log(activity) [12]: 0.49
Activity [13]: inactive
